In general, LD50 refers to the dose expected to kill half of the subjects tested. Higher therefore signals lower toxicity. One may read the inhibition in vivo as the change of the read-out against control, counted positive when it falls. A low value points to a response near the control.

In data set [1] the test system is Rattus norvegicus. Briefly: Rat PCA Test(50% inhibition of spot areas)in the female albino rats after (ip) administration in 10% aqueous acacia gum; value ranges from 164-246. The following applies: read-out: ID50 (the source's name). It is filed as functional. An outline of the steps:
(§1)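 Female albino rats (200–250 g) received intradermal ventral injections of rat anti-egg-albumin antiserum; donors were raised with egg albumin im plus H. pertussis ip, and serum was taken at 12 days. 24 h later, compound was given ip in 10% acacia gum (10 mL/kg), 10 rats/group. Challenge 30 min later was iv 0.3% egg albumin plus 1% Evans blue. Blued areas were measured 30 min after challenge.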

The subject of data set [2] is Rattus norvegicus. Briefly: Rat PCA Test(50% inhibition of spot areas)in the female albino rats after oral administration in 10% aqueous acacia gum. The conditions noted are these: read-out: ID50 (the source's name). Type of data set: functional. An outline of the steps: (§2)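 Female rats (200-250 g) were passively sensitized by ventral intradermal anti-egg-albumin antiserum. This was raised in rats by intramuscular 1% egg albumin plus ip H. pertussis vaccine, with serum taken at 12 days. After 24 h, groups of 10 were dosed orally with compound or vehicle (10 mL/kg). At 60 min, iv challenge used 0.3% egg albumin with 1% Evans blue. Blued areas were measured after 30 min.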

The subject of data set [3] is Cavia porcellus. Briefly: Antibronchospatic activity determined by histamine stimulated bronchospasm inhibition in guinea pigs after(i.v.) administration. Type of data set: functional, Bronchiole. The procedure, abridged:
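Guinea pigs, Konzett–Rössler preparation. Bronchospasm was induced with histamine. Compound was given iv (1 mL/kg) 1 min before the agonist, dissolved in saline or saline with slight excess HCl or CH3SO3H (pH 3.5–4). Three doses were tested in duplicate, chosen to give 20–90% inhibition. ID75 was read graphically from log dose–response curves.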

Data set [4] can be described thus: In vivo toxicity in mouse after oral administration with 10% aqueous acacia gum. Type of data set: organism-based. An outline of the steps:
(§3)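 Female albino mice, 20-30 g. Compound given orally as solution or suspension in 10% aqueous acacia gum, 10 animals per dose. Deaths recorded over 7 days.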

The test system of data set [5] is Rattus norvegicus. Briefly: Rat PCA Test(50% inhibition of spot areas)in the female albino rats after (ip) administration in 10% aqueous acacia gum; Value ranges from(42-57). Type of data set: functional. The following applies: read-out: ID50 (the source's name). The procedure, abridged:
as §1

A short description of data set [6]: In vivo toxic effect was determined in mouse after oral administration with 10% aqueous acacia gum;Value ranges from(1.30-1.80). Type of data set: toxicity, organism-based. The procedure, abridged:
as §3

A short description of data set [7]: In vivo toxic effect was determined in mouse after intraperitoneal administration with 10% aqueous acacia gum; value ranges from 0.41-0.93. It is filed as toxicity, organism-based. The following applies: ip. The procedure, abridged:
(§4)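 Female albino mice (20-30 g), 10 animals per dose, dosed intraperitoneally with compound in solution or suspension; compounds tested as salts unless noted. Mortality was recorded over 7 days.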

For data set [8], the system named is Rattus norvegicus. Briefly: Rat PCA Test(50% inhibition of spot areas)in the female albino rats after oral administration in 10% aqueous acacia gum; value ranges from 184-369. Type of data set: functional. The conditions noted are these: read-out: ID50 (the source's name). The procedure, abridged:
as §2

The nature of data set [9]: In vivo toxic effect was determined in mouse after intraperitoneal administration with 10% aqueous acacia gum; value ranges from 1.82-3.42. The following applies: ip. It is filed as toxicity, organism-based. An outline of the steps: as §4
The subject of data set [10] is Rattus norvegicus. Briefly: Rat PCA Test(50% inhibition of spot areas)in the female albino rats after (ip) administration in 10% aqueous acacia gum; value ranges from 99-415. The conditions noted are these: read-out: ID50 (the source's name). Type of data set: functional. The procedure, abridged:
(§5)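 Antiserum came from female rats given 1% egg albumin in 0.9% NaCl intramuscularly plus Haemophilus pertussis vaccine (2 × 10^10 organisms) intraperitoneally, and was collected 12 days later. Recipient rats (200-250 g) got it intradermally at a ventral site. After 24 h, groups of 10 received vehicle or compound ip. At 30 min they were challenged iv with 0.3% egg albumin plus 1% Evans blue. Blued skin areas were measured 30 min later.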

Data set [11] concerns Rattus norvegicus. Briefly: Inhibition of mast cell degranulation was assessed in female albino rats at a dose of 65 umol/kg iv. It is filed as functional.
Data set [12] is described as follows: In vivo toxic effect was determined in mouse after intraperitoneal administration with 10% aqueous acacia gum; value ranges from 0.94-1.40. Type of data set: toxicity, organism-based. The following applies: ip. The procedure, abridged: as §4
The subject of data set [13] is Rattus norvegicus. The experiment in a line: Rat PCA Test(50% inhibition of spot areas)in the female albino rats after (ip) administration in 10% aqueous acacia gum. Type of data set: functional. The conditions noted are these: read-out: ID50 (the source's name). An outline of the steps: as §1
Data set [14] can be described thus: In vivo toxic effect was determined in mouse after oral administration with 10% aqueous acacia gum value ranges from 1.63-2.93. Type of data set: toxicity, organism-based.
The nature of data set [15]: In vivo toxic effect was determined in mouse after oral administration with 10% aqueous acacia gum; value ranges from 1.72-3.90. It is filed as toxicity, organism-based. The procedure, abridged: as §3
Data set [16] in a line: In vivo toxic effect was determined in mouse after intraperitoneal administration with 10% aqueous acacia gum; value ranges from 0.96-1.77. It is filed as toxicity, organism-based. The following applies: ip. An outline of the steps:
as §4

In data set [17] the test system is Rattus norvegicus. The experiment in a line: Rat PCA Test(50% inhibition of spot areas)in the female albino rats after (ip) administration in 10% aqueous acacia gum; value ranges from 40-122. It is filed as functional. The following applies: read-out: ID50 (the source's name). The procedure, abridged:
as §1

Data set [18] concerns Rattus norvegicus. The experiment in a line: Rat PCA Test(50% inhibition of spot areas)in the female albino rats after oral administration in 10% aqueous acacia gum; value ranges from 119-331. It is filed as functional. The conditions noted are these: read-out: ID50 (the source's name). The procedure, abridged:
as §2

Data set [19] has as its system Rattus norvegicus. Briefly: Inhibition of mast cell degranulation was assessed in female albino rats at a dose of 32 umol/kg iv. It is filed as functional.
The nature of data set [20]: In vivo toxic effect was determined in mouse after intraperitoneal administration with 10% aqueous acacia gum; value ranges from 0.39-0.70. Type of data set: toxicity, organism-based. The conditions noted are these: ip. The procedure, abridged:
as §4

Data set [21] has as its system Rattus norvegicus. Briefly: Rat PCA Test(50% inhibition of spot areas)in the female albino rats after ip administration in 10% aqueous acacia gum; Value ranges from(26-134). Type of data set: functional. The conditions noted are these: read-out: ID50 (the source's name). An outline of the steps: as §5
A short description of data set [22]: In vivo toxic effect was determined in mouse after intraperitoneal administration with 10% aqueous acacia gum; value ranges from 0.39-0.76. It is filed as toxicity, organism-based. The conditions noted are these: ip. An outline of the steps: as §4
Data set [23] relates to Rattus norvegicus. Briefly: Rat PCA Test(50% inhibition of spot areas)in the female albino rats after ip administration in 10% aqueous acacia gum. It is filed as functional. The conditions noted are these: read-out: ID50 (the source's name). An outline of the steps: as §5
Data set [24] is described as follows: In vivo toxic effect was determined in mouse after oral administration with 10% aqueous acacia gum; value ranges from 0.93-1.70. Type of data set: toxicity, organism-based. An outline of the steps: as §3
Data set [25] deals with Rattus norvegicus. The experiment in a line: Rat PCA Test(50% inhibition of spot areas)in the female albino rats after (ip) administration in 10% aqueous acacia gum; value ranges from 78-93. Type of data set: functional. The following applies: read-out: ID50 (the source's name). The procedure, abridged: as §5
The nature of data set [26]: In vivo toxic effect was determined in mouse after intraperitoneal administration with 10% aqueous acacia gum; value ranges from 0.66-1.99. It is filed as toxicity, organism-based. The conditions noted are these: ip. An outline of the steps: as §4
For data set [27], the system named is Rattus norvegicus. The experiment in a line: Inhibition of mast cell degranulation was assessed in female albino rats at a dose of 45 umol/kg iv. It is filed as functional.
The subject of data set [28] is Rattus norvegicus. The experiment in a line: Rat PCA Test(50% inhibition of spot areas)in the female albino rats after oral administration in 10% aqueous acacia gum; value ranges from 110-212. It is filed as functional. The conditions noted are these: read-out: ID50 (the source's name). The procedure, abridged: as §2
In data set [29] the test system is Rattus norvegicus. The experiment in a line: Rat PCA Test(50% inhibition of spot areas)in the female albino rats after (ip) administration in 10% aqueous acacia gum; value ranges from 57-142. It is filed as functional. The following applies: read-out: ID50 (the source's name). The procedure, abridged: as §1
A short description of data set [30]: In vivo toxic effect was determined in mouse after intraperitoneal administration with 10% aqueous acacia gum; value ranges from 0.48-0.77. Type of data set: toxicity, organism-based. The following applies: ip. The procedure, abridged:
as §4

A short description of data set [31]: In vivo toxic effect was determined in mouse after oral administration with 10% aqueous acacia gum; value ranges from 1.23-1.71. Type of data set: toxicity, organism-based. The procedure, abridged:
as §3

Data set [32] relates to Rattus norvegicus. Briefly: Rat PCA Test(50% inhibition of spot areas)in the female albino rats after oral administration in 10% aqueous acacia gum; value ranges from 80-141. It is filed as functional. The conditions noted are these: read-out: ID50 (the source's name). An outline of the steps:
as §2

Data set [33] has as its system Rattus norvegicus. Briefly: Rat PCA Test(50% inhibition of spot areas)in the female albino rats after (ip) administration in 10% aqueous acacia gum; value ranges from 45-69. It is filed as functional. The conditions noted are these: read-out: ID50 (the source's name). An outline of the steps:
as §1

`NC(=O)Nc1ccc(NC(=O)CCN2CCN(c3ccccn3)CC2)cc1`: the ED50 in data set [1] was 194 µmol/kg; in data set [2], above 271 µmol/kg. In addition, in data set [3], the ID75 is 0.25 µM/kg. For the same compound, in [4], the LD50 was above 8100 µmol/kg.

With `CC(=O)c1ccc(NC(=O)CCN2CCN(c3ccccn3)CC2)cc1.Cl.Cl`, the ED50 in [5] is 49 µmol/kg. Besides, the LD50 in data set [6] is 1500 µmol/kg; in [7], 480 µmol/kg. Also, the ID75 in [3] came out at 0.02 µM/kg.

As for `Cl.Cl.NC(=O)CCN1CCN(c2ccccn2)CC1`, the ED50 in [8] is 260 µmol/kg; in data set [10], 203 µmol/kg. In data set [9], the LD50 turned out to be 2440 µmol/kg. The compound also returned an ID75 in [3] of 2.47 µM/kg. This compound yielded an inhibition in vivo at 65 µmol/kg in [11] of 23%.

For `CC(C)Sc1ccc(NC(=O)CCN2CCN(c3ccccn3)CC2)cc1`, the LD50 in data set [12] turned out to be 1140 µmol/kg; in data set [14], 2180 µmol/kg. Also, the ED50 in [2] was above 221 µmol/kg; in data set [13], above 120 µmol/kg. For the same compound, the ID75 in data set [3] was 0.8 µM/kg.

As to `Cl.Cl.O=C(CCN1CCN(c2ccccn2)CC1)Nc1ccccc1Cl`, the results for the LD50 in data set [15] and in data set [16] were 2640 µmol/kg and 1290 µmol/kg, respectively. The values for the ED50 in data set [17] and in data set [18] were 70 µmol/kg and 199 µmol/kg, respectively. In [19], this compound came in with an inhibition in vivo at 32 µmol/kg of 0%.

In turn, `Cc1cc([N+](=O)[O-])cc(C)c1C(=O)NCCN1CCN(c2ccccn2)CC1.Cl.Cl` came in with an LD50 in data set [20] of 530 µmol/kg. Besides, the ID75 in data set [3] amounted to 4.6 µM/kg. In data set [21], the ED50 turned out to be 78 µmol/kg.

Turning to `Cc1cc(N)cc(C)c1C(=O)NCCN1CCN(c2ccccn2)CC1.Cl`, the ID75 in data set [3] was 5.27 µM/kg. The compound also showed an LD50 in [22] of 550 µmol/kg. Moreover, the ED50 in data set [23] is above 167 µmol/kg.

Turning to `Cl.Cl.O=C(CCN1CCN(c2ccccn2)CC1)Nc1c(Cl)cccc1Cl`, the LD50 in [24] was 1240 µmol/kg; in data set [26], 800 µmol/kg. In data set [3], this compound gave an ID75 of 0.4 µM/kg. The ED50 in data set [25] is 85 µmol/kg.

Regarding `COc1cccc(N2CCN(CCC(=O)Nc3ccccc3[N+](=O)[O-])CC2)n1.Cl`, the ED50 in [13] is above 237 µmol/kg. In [3], this compound returned an ID75 of 0.52 µM/kg. Also, the LD50 in [4] is above 7100 µmol/kg.

As for `CC(=O)Nc1ccc(NC(=O)CCN2CCN(c3ccccn3)CC2)cc1.Cl.Cl`, the inhibition in vivo at 45 µmol/kg in data set [27] was 29%. The ED50 turned out to be 153 µmol/kg in [28] and 90 µmol/kg in data set [29]. In data set [3], this compound registered an ID75 of 0.97 µM/kg. The compound further gave an LD50 in data set [4] above 6810 µmol/kg.

For the compound `COc1cccc(N2CCN(CCC(=O)Nc3ccc(N)cc3)CC2)n1.Cl.Cl`, the LD50 was 530 µmol/kg in [30] and 1600 µmol/kg in data set [31]. Besides, the results for the ED50 in data set [32] and in data set [33] were 106 µmol/kg and 56 µmol/kg, respectively. In [3], this compound gave an ID75 of 0.4 µM/kg.

These data come from ChEMBL document CHEMBL1123658, “1-(2-pyridinyl)piperazine derivatives with antianaphylactic, antibronchospastic, and mast cell stabilizing activities” (J Med Chem, 1987).
